Only some compounds are listed: those with a hit (about 4.7% of all), similar ones and a draw of the others.
GAA850 FXN act: FXN promoter activators, primary screen, cell-based, luciferase luminescence, HEK293 lucGAA850; HEK293 lucGAA850 FXN promoter luciferase reporter, 24 h; percent of 10 µM SAHA response; activation, % at 6 µM; 0.56% of 360,000 active; AID 540364, 2011;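 active = activation above the average of all compounds screened plus 3 SD, cutoff fixed separately per campaign, cut at about 7.5% in these data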;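 note: 0% = DMSO wells and 100% = 10 µM SAHA wells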
m5-HT2A agonist: mouse Htr2a agonists via beta-arrestin recruitment, primary screen, cell-based, luminescence; 5-hydroxytryptamine receptor 2A (Mus musculus), P35363; CHO-K1 mHTR2A beta-arrestin complementation; percent of 30 µM serotonin response; activation, % at 7.6 µM; 0.66% of 360,000 active; AID 624169, 2012;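 active = activation above a run cutoff, the mean activation of all tested compounds plus 3 SD, cut at about 14% in these data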;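 note: 0% = plate median of compound wells and 100% = 30 µM serotonin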
Target sequence (P35363 whole entry, looked up): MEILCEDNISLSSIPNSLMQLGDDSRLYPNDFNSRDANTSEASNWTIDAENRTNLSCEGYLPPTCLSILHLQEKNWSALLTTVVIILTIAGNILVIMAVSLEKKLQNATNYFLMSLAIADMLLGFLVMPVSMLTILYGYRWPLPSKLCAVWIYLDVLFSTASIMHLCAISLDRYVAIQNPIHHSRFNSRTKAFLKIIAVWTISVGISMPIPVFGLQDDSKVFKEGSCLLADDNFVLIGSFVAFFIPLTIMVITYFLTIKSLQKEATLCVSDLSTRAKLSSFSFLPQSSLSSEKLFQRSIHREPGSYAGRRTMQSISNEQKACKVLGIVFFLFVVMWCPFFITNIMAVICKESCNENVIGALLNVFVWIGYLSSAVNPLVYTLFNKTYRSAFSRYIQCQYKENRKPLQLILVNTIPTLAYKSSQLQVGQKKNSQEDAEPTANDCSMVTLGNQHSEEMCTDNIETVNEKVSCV
MC4R ag barr: MC4R agonists recruiting beta-arrestin, primary screen, cell-based, luminescence, agonist arm of biased-ligand search; U2OS MC4R beta-arrestin complementation; percent of melanotan II response, DMSO zero; 0.98% of 360,000 active; activation, % at 8.9 µM;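 active = activation above a per-plate cutoff, the mean activation of sample wells on that plate plus 3 SD, cut at about 8% in these data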
Target sequence (P32245 whole entry, looked up): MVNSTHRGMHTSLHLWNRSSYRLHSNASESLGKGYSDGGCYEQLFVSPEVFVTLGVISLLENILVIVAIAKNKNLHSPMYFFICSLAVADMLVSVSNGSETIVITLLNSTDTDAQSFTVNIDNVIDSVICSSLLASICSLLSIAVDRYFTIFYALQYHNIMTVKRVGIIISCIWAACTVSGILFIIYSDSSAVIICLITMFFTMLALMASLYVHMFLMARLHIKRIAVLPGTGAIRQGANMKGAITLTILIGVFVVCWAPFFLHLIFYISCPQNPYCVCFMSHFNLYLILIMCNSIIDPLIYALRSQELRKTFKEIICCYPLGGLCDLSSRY
MC4R antagonist: MC4R antagonists of cAMP signaling, primary screen, cell-based, TR-FRET, antagonist arm of biased-ligand search. 0.48% of 360,000 active. inhibition, % at 6.5 µM. MC4R-expressing cells, MTII-stimulated cAMP, LANCE TR-FRET;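 active = inhibition above its plate's cutoff, the mean of tested wells on that plate plus 3 SD, cut at about 29% in these data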;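 note: 0% = Melanotan II alone and 100% = Melanotan II plus saturating MCL0020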
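Assay system: U2OS-MC4R stable cell line; Also added: Melanotan II; Technique: Eu-cAMP/anti-cAMP TR-FRET, emission 671 nm; Times: 30-min compound, 1-h challenge, 1-h detection, room temperature.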
AHR act: AHR activators, primary screen, cell-based, luminescence, luciferase reporter, human | 2.5% of 320,000 active | AID 2796, 2010 | Aryl hydrocarbon receptor (Homo sapiens), P35869 | AHR-responsive luciferase reporter cells | activation, % at 5 µM; in the data active = activation above about 47%;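 note: 0% = vehicle wells and 100% = reference agonist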
MC4R barr ag: MC4R beta-arrestin agonists, retest, confirmation, cell-based, luminescence, U2OS. shares compounds with MC4R ag barr. U2OS MC4R beta-arrestin recruitment; scaled DMSO 0%, Melanotan II 100%. activation, % at 8.9 µM. 31% of 2,400 active;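 active = mean activation across replicates above the hit cutoff set in the earlier primary screen, cut at about 8% in these data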
MOR DOR agonist: agonists of MOR-DOR heterodimerization, counter-screen for MC4R biased agonist project, cell-based, luminescence; shares compounds with MC4R ag barr; U2OS PathHunter beta-arrestin, beta-gal luminescence; percent of deltorphin B response, DMSO zero; activation, % at 9.2 µM; 5.8% of 2,400 active; AID 602194, 2012;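 active = mean activation across replicates exceeds the hit threshold derived in the earlier primary screen, cut at about 18% in these data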;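 note: 100% = deltorphin B at 0.9 µM final and 0% = DMSO alone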
GAA30 FXN cntr: GAA30 FXN promoter activators, confirmation, counter-screen for GAA850 frataxin promoter activator project, cell-based, luminescence, HEK293, lucGAA30, triplicate; shares compounds with GAA850 FXN act; HEK293 lucGAA30 FXN promoter luciferase, 24 h; DMSO = 0%, 5 µM ipriflavone = 100%; activation, % at 6 µM; 66% of 1,900 active;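 active = mean activation above the mean of solvent-only control wells plus 3 SD, cut at about 22% in these data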;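 note: counterscreen of GAA850 promoter hits where activity marks nonselective or luminescence artifacts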
FXN GAA850 conf: FXN GAA850 promoter activators in reporter cells, confirmation, cell-based, luminescence, HEK293 lucGAA850, triplicate; shares compounds with GAA850 FXN act; HEK293 lucGAA850 FXN promoter luciferase reporter, 24 h; 100% = activation by SAHA; activation, % at 6 µM; AID 588351, 2011; 86% of 1,900 active;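 active = mean activation above a set limit taken from the primary screen, cut at about 8% in these data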;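 note: 0% = DMSO wells and 100% = 10 µM SAHA wells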
MOR ag counter: OPRM1 agonists via beta-arrestin recruitment, confirmation, counter-screen for mouse HTR2A agonist project, cell-based, luminescence, single concentration. shares compounds with m5-HT2A agonist. U2OS OPRM1 beta-arrestin PathHunter; DMSO 0%, DAMGO 9.3 µM 100%. activation, % at 9.3 µM. 5.3% of 2,300 active;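 active = mean activation above the mean of DMSO-only wells plus 3 SD, cut at about 0.5% in these data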
m5-HT2A ag conf: mouse HTR2A agonists, beta-arrestin recruitment, confirmation, cell-based, luminescence, CHO-K1 PathHunter, triplicate. DMSO 0%, 30 µM serotonin 100%. shares compounds with m5-HT2A agonist. activation, % at 7.6 µM. 19% of 2,300 active;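 active = mean activation across triplicates above the hit threshold derived in the original primary screen, cut at about 15% in these data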
* marks the source's active call; other numbers are inactive results; x = not tested or not shown; ! = not confirmed by another sample.

SMILES | GAA850 FXN act | m5-HT2A agonist | MC4R ag barr | MC4R antagonist | AHR act | GAA30 FXN cntr | FXN GAA850 conf | others
O=C(N/N=C/c1ccc(O)cc1)Nc1cccc2nsnc12 | 10.5* | -10.3 | -1.3 | -11.1 | 8.7 | 56.9* | 36.6*
CCCCCCCCN1C(=O)[C@H](CC(=O)N2CCCC2)C[C@@]2(C(=O)OC)CCCCC=C12 | x | 6.7 | x | x | x | x | x
COCCNC(=O)C1CCCN(C(=O)c2sc(-c3ccccc3)nc2C)CC1 (stereo not drawn) | 0.7 | 0.9 | -2.2 | -4.5 | x | x | x
Cc1ccnc(NC(=O)c2ccc(COc3c(F)c(F)cc(F)c3F)o2)c1 | 2.8 | 4.0 | 0.7 | -2.1 | 13.7 | x | x
COc1cc(CNCCc2ccccc2)cc(Cl)c1OCc1ccccc1 | 1.0 | 19.6* | 13.5* | 3.8 | 0.6 | x | x | MC4R barr ag=10.4*;MOR DOR agonist=12.5;MOR ag counter=1.2*;m5-HT2A ag conf=3.1
CNC(=O)/C(C#N)=C1\SC(Cc2ccc(F)cc2)C(=O)N1c1ccccc1C (stereo not drawn) | -1.1 | 5.8 | -1.1 | 6.1 | 0.1 | x | x
COc1cc2c(cc1OC)-c1cc(NC3CCCCC3)nc(=O)n1CC2 | 10.3* | 6.2 | -2.0 | -2.0 | 2.6 | 21.7 | 11.2*
CCCc1ccc(OCC(O)CN2CCN(c3ccccc3)CC2)cc1 (stereo not drawn) | -0.3 | 8.9 | 3.8 | 4.8 | 3.9 | x | x
Cc1cc(C(O)c2ncc(-c3ccc(Oc4ccccc4)cc3)[nH]2)ccc1F (stereo not drawn) | 0.2 | 21.0* | 11.7* | 1.7 | x | x | x | MC4R barr ag=4.4;MOR DOR agonist=6.5;MOR ag counter=-0.1;m5-HT2A ag conf=-6.0
NC(=O)C1=CC2C3C=CC2(O)C(=O)OC3O1 (stereo not drawn) | 8.3* | 0.6 | 0.8 | -6.3 | x | -27.9 | 16.1*
Nc1c(C(=O)Nc2cccc(F)c2)nnn1-c1ccc2c(c1)OCCO2 | 0.8 | 15.0* | 11.2* | 9.3 | -5.7 | x | x | MC4R barr ag=1.3;MOR DOR agonist=5.9;MOR ag counter=-0.1;m5-HT2A ag conf=-0.1
CCCCCCCC/C=C\CCCCCCCC(=O)NCCc1ccc(O)c(O)c1 | -1.3 | 33.8* | 9.8* | 13.9 | -3.7 | x | x | MC4R barr ag=6.9;MOR DOR agonist=5.3;MOR ag counter=0.3;m5-HT2A ag conf=170.2*
O=C(Nc1ccc(Cc2nc3ccccc3s2)cc1)c1ccncc1 | 0.1 | -8.2 | -1.6 | 8.3 | 0.9 | x | x
COc1ccc(Nc2nc3cc(C)ccc3cc2C#N)c(OC)c1 | -4.4 | 3.5 | -2.2 | -21.6 | 9.3 | x | x
COc1ccc(C2=Nn3c(nnc3-c3ccccc3)SC2)cc1OC | 9.5* | -0.5 | 0.7 | -1.0 | 9.0 | 21.9* | 17.9*
Cc1cc2oc3ccc(NCCCn4ccnc4)cc3c(=O)c2cc1C | 4.4 | 20.4* | 11.1* | -6.4 | 0.7 | x | x | MC4R barr ag=1.4;MOR DOR agonist=11.6;MOR ag counter=1.4*;m5-HT2A ag conf=9.1
CCCNC(=O)c1cc(-c2ccco2)on1 | 22.0* | -2.4 | -0.9 | 1.2 | 8.8 | 127.5* | 57.4*
Cc1cc2n(n1)C(c1ccsc1)Nc1ccccc1-2 (stereo not drawn) | -0.8 | -2.1 | -2.2 | 2.4 | 19.2 | x | x
Cc1cnc(C(=O)OCC(=O)NC(C)CCc2ccccc2)cn1 (stereo not drawn) | 0.6 | 3.7 | -0.4 | 0.7 | 2.4 | x | x
Cc1ccccc1NC(=O)c1nnn(-c2ccc3c(c2)OCCO3)c1N | 1.5 | -7.3 | 2.3 | 15.2 | -11.7 | x | x
S=c1[nH]nc(-c2cccnc2)n1/N=C/c1ccccc1 | -0.5 | -3.9 | -2.3 | 15.0 | 3.5 | x | x
CC1(C(=O)NS(=O)(=O)C2CC2)CCN(C(=O)C2(c3ccc(Cl)cc3)CCCC2)C1 (stereo not drawn) | -0.4 | 0.6 | -1.6 | 4.4 | x | x | x
COc1ccc(NC(=O)CSc2nnnn2-c2ccccc2OC)c(OC)c1 | -0.6 | -0.5 | -1.7 | 6.4 | 1.8 | x | x
CCc1ccc(OCC(O)CN2CCN(c3ccccc3)CC2)cc1 (stereo not drawn) | -0.9 | 14.9*! | 10.7* | 5.0 | 0.6 | x | x | MC4R barr ag=0.3;MOR DOR agonist=9.3;MOR ag counter=-0.1;m5-HT2A ag conf=29.0*
Cc1cccc(C)c1OCCOC(=O)c1n[nH]c2ccccc12 | 4.5 | 7.0 | 1.1 | -14.8 | 0.1 | x | x
SMILES | GAA850 FXN act | m5-HT2A agonist | MC4R ag barr | MC4R antagonist | AHR act | GAA30 FXN cntr | FXN GAA850 conf | others
O=C(/C=C/Sc1ccccc1)c1ccc(Cl)cc1 | 11.6* | 0.0 | -0.4 | 3.6 | -1.0 | 86.3* | 58.5*
Cc1cccc(-c2nsc(SCC(=O)Nc3nccs3)n2)c1 | 3.6 | 18.0* | 13.1* | 6.1 | 13.6 | x | x | MC4R barr ag=0.0;MOR DOR agonist=7.9;MOR ag counter=0.0;m5-HT2A ag conf=-1.7
O=C(NCc1ccco1)c1cc(-c2ccccc2)on1 | 9.1* | 1.4 | -1.6 | -4.0 | 0.6 | 104.5* | 37.4*
CCOC(=O)c1[nH]c(C)c(C(=O)C(C)C)c1C | 8.8* | 1.8 | -0.5 | -7.0 | 3.4 | 76.6* | 23.7*
CCc1cccc(C)c1NC(=O)Nc1ccc2c(c1)OCO2 | 1.1 | 8.3 | -0.2 | 17.0 | 26.9 | x | x
COc1ccc(/C=C2\SC(=N)N(c3ccc(F)cc3)C2=O)cc1OC | 8.3* | -3.7 | -0.4 | 8.9 | 16.5 | 17.7 | 14.8*

High-throughput results deposited in PubChem BioAssay by The Scripps Research Institute Molecular Screening Center.
